From PubChem
HSF-1 act: HSF-1 activators, primary screen, NIH3T3-HGL cells, MG132 stress, luminescence, single point. NIH3T3-HGL HSF-1 luciferase reporter, 8 h; 100% = twice DMSO control signal. activation, % at 9 µM. 300,000 compounds, 1.7% hits;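 active means mean replicate activation of at least 50% with a set share of replicates each reaching 50%; inconclusive means only one of those two conditions met; inactive means mean below 50% and too few replicates reaching it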
Calb FLC: C. albicans growth inhibition with fluconazole, primary screen, CaCi-2 strain, Alamar Blue fluorescence. C. albicans CaCi-2 + fluconazole, 48 h. 300,000 compounds, 0.57% hits. growth inhibition, % (concentration not given with the values);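 active means growth inhibition above about 58% in most replicates, limit read from the data, passing the limit was not always enough; inconclusive means exactly half the replicates above a set limit; inactive means most replicates below a set limit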;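 further: all wells also contain fluconazole at 8 µg/ml as a sub-toxic cotreatment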
HIF activator: HIF pathway transcriptional activators, primary screen, cell-based, U2OS HRE-luciferase, luminescence; U2OS HRE-luciferase reporter; normalized: DMSO 0%, desferrioxamine 100%; 300,000 compounds, 0.32% hits; activation, % at 7.5 µM (by protocol);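 active means mean activation of at least 10% of the iron chelator positive control signal, with at least half of replicates also reaching 10%; inconclusive means mean and replicate majority disagree about reaching 10%; inactive means mean and most replicates under 10%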
HSF1 inhib: HSF1 inhibitors in luciferase reporter cells, primary screen, cell-based, NIH3T3, luminescence. AID 2098, 2009. activity change, negative = inhibition, % at 7.5 µM (by protocol). NIH3T3-HGL HSE-luciferase, MG132-induced, luminescence 8 h; hits give low values. 300,000 compounds, 0.77% hits;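 active means more than half of replicate wells show activity change below -50%, luminescence cut by over half; inconclusive means some wells, but at most half, below -50%; inactive means no replicate well below -50%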;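 further: luciferase reports HSF-1 transcriptional activity via heat shock element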
T cruzi inh: inhibitors of intracellular T. cruzi growth, primary screen, luminescence, NIH3T3 host cells; T. cruzi beta-gal in NIH3T3, 90 h; inhibition, % (test concentration not listed); 300,000 compounds, 1.4% hits;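 active means mean inhibition across valid replicates above about 55%, limit read from the data; inconclusive means mean below that limit but half or more replicates reach it; inactive means mean below it, under half of replicates reach it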;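 further: signal also drops with host cell toxicity which is not excluded here; higher percent means less beta-gal luminescence so fewer parasites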
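System: Mouse NIH/3T3 fibroblasts infected with β-gal-expressing T. cruzi Tulahuen C4 | Quantity: NIH/3T3 cells, 5,000 per well | Reagent: 5000 reporter trypomastigotes per well | Dosing: Compound pinned at 50 nL/well, DMSO | Schedule: 3 h host attachment, then at least 90 h co-culture | Detection: GalScreen luminescence, 60 min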
A number is an active result; - = inactive; ? = inconclusive; . = no result shown. This is a sample that favours compounds with a hit; in the whole collection about 4.4% have one here.

SMILES | HSF-1 act | Calb FLC | HIF activator | HSF1 inhib | T cruzi inh
CC1(C)CC2CC(C)(CN2S(=O)(=O)c2ccc(C(=O)Nc3ccc(Cl)c(S(=O)(=O)N4CCOCC4)c3)cc2)C1 (stereo unspecified) | - | - | - | - | 63
COc1cc(/C=N/N=C(N)N)ccc1OCc1ccc(Cl)cc1 | - | - | - | - | 87
O=C(Cc1ccc(-c2ccccc2)cc1)Nc1ccccn1 | - | - | - | - | -
N#C/C(=C/c1ccc(N2CCCCC2)o1)c1cccc(F)c1 | 172 | - | - | - | 56
Cc1c(C(=O)/C=C/N(C)C)nnn1-c1ccc(Cl)cc1C#N | - | - | - | - | -
Cc1c(Cl)cccc1NC(=O)c1cccc(OC(F)F)c1 | - | - | - | -71.5 | -
O=C(O)Cc1sc(N/N=C\c2ccccc2)nc1-c1ccccc1 | 60 | - | - | - | -
O=C(CCCN1C(=O)c2cccnc2Oc2ccc(Cl)cc21)N1CCCCC1 | - | - | - | - | -
COc1ccc(CCn2c(=N)c(C(=O)NCc3ccco3)cc3c(=O)n4ccccc4nc32)cc1 | - | - | - | - | -
COc1ccc(N2CCN(C(=O)C3CCCN(S(=O)(=O)c4ccc(C)cc4)C3)CC2)cc1 (stereo unspecified) | - | - | - | - | -
Cc1ccc(-n2c(N)c(C#N)c(-c3ccccc3)c(C#N)c2=O)cc1 | - | - | - | - | -
O=C(COc1ccccc1Cl)Nc1ccc(N2CCN(C(=O)c3ccccc3)CC2)cc1 | - | - | - | - | -
CCOc1ccc(N2C(=O)CC(NNc3nc4ccccc4s3)C2=O)cc1 (stereo unspecified) | - | - | - | - | -
CS(=O)(=O)N(CC(=O)N1CCCCCC1)c1cccc([N+](=O)[O-])c1 | - | - | - | - | -
CCC(C)NC(=O)CCSCCC(=O)NC(C)CC (stereo unspecified) | - | - | - | - | -
CCCn1c(=N)c(C(=O)NCc2ccc3c(c2)OCO3)cc2c(=O)n3cccc(C)c3nc21 | - | - | - | - | 64.4
Cc1cc(C(=O)N(C)Cc2c(F)cccc2Cl)c2ccccc2n1 | - | - | - | - | -
Cc1cc(C(=O)NNc2ccc(Cl)cc2)no1 | - | 102.6 | - | - | -
O=c1[nH]sc2ccccc12 | - | - | - | - | 63
CCOc1ccc(-n2c(SCC(=O)N3CCC(C(=O)O)CC3)nc3ccccc3c2=O)cc1 | - | - | - | - | -
Cc1ccc(C(=O)Nc2ccc(Cl)cc2C(F)(F)F)c(Cl)c1 | - | - | - | - | -
NNC(=O)c1ccc(CSc2cccc3cccnc23)cc1 | - | - | - | - | -
Cc1cc(C(=O)COC(=O)c2ccc[nH]c2=O)c(C)n1-c1ccccc1F | - | - | - | -51 | -
CCOC(=O)c1cnc2ccc(C(=O)OC)cc2c1NCCCN1CCOCC1 | - | - | - | -82.6 | -
COc1ccc(-n2c(=O)c3c4c(sc3n(CC(N)=O)c2=O)CCCCC4)cc1 | 52 | - | - | - | -
SMILES | HSF-1 act | Calb FLC | HIF activator | HSF1 inhib | T cruzi inh
COC(=O)N/N=C/c1ccc([N+](=O)[O-])o1 | - | - | - | - | 55
Cc1ccc(/C=C/C(=O)c2ccccc(=O)c2O)c(C)c1 | - | 92 | - | - | -
COc1ccc(/C=C/C2=CCN(Cc3ccc(OC)cc3)CC2)cc1 | - | - | - | - | 58.0
Nc1c(C(=O)c2ccccc2)sc2nsc(SCCN3CCOCC3)c12 | 60 | - | - | - | -
CCOC(=O)C1=C(Nc2ccc(C)cc2)CC(C)(O)C(C(=O)OCC)C1c1ccccc1 (stereo unspecified) | - | - | - | - | -
COc1ccc(/C=C2\SC(=O)N(CC(=O)NNC(=O)c3ccccc3O)C2=O)cc1 | - | - | - | - | -
COc1ccccc1NC(=O)Nc1nnc(CC(=O)Nc2cccc(C)c2)s1 | - | - | - | - | -
C[C@@]12CC[C@H]3OC(=O)C=C3C1CC[C@@]13CC(CCC12)[C@](CO)(O[C@H]1O[C@H](CO)[C@@H](O)[C@H](O)[C@H]1O)C3 (stereo partly specified) | - | - | - | - | -
Cc1c(C)n(CCN(C)C)c2ccc(C(=O)OCCN(C)C)cc12 | - | - | - | - | -
Cc1oc(-c2cccc(Cl)c2)nc1CN1CCCC(C(=O)NCCCN2CCOCC2)C1 (stereo unspecified) | - | - | - | - | 62.6
COC(=O)Nc1ccc(=O)n(Cc2c(Cl)cccc2Cl)c1 | - | - | 175 | - | -
CCC(C)Nc1nc(-c2ccccn2)nc2ccccc12 (stereo unspecified) | - | - | - | - | 64
Cc1c(O)nc(SCC(=O)Nc2nccs2)n(-c2ccccc2F)c1=O | - | - | - | - | -
CN(C(=O)COC(=O)c1cc[n+]([O-])cc1)c1ccccc1 | - | - | - | - | -
O=C(Nc1ccc2cn[nH]c2c1)c1c(Cl)cccc1Cl | - | - | - | - | -
Fc1ccc(CN2CCCN(Cc3nc(-c4ccc5c(c4)OCO5)no3)CC2)cc1 | - | - | - | - | 66.9
O=C(CNC(=O)C(c1ccccc1)c1ccccc1)N/N=C\c1cccc(O)c1 | - | - | - | - | -
CC(C)[C@H](NC(=O)c1ccco1)C(=O)OCc1cc(=O)n2c(n1)sc1ccccc12 | - | - | 20 | - | -
CSCCC(NS(=O)(=O)c1cccs1)C(=O)NCc1ccc(C)cc1 (stereo unspecified) | - | - | - | - | -
Cn1cccc1/C=C1\CCC/C(=C\c2cccn2C)C1=O | 74 | - | - | - | -
COc1ccc(N2CCN(CCCn3c(=S)[nH]c4ncccc4c3=O)CC2)cc1 | - | - | - | -56.3 | -
Cn1cc(C(=O)N/N=C/C=C/c2ccccc2)ccc1=O | - | - | - | - | -
CCOC(=O)Cn1c(S(=O)(=O)Cc2cccc(F)c2)nc(-c2ccccc2)c1-c1ccccc1 | - | - | - | - | -
CCCCOC(=O)CCc1c(C)n[nH]c1C | 63 | - | - | - | -
COc1cccc(CN(C(=O)c2cc3ccccc3oc2=O)C2CC2)c1 | - | 90 | - | - | -
CCN(CC)C(=O)CSc1nnc(-c2c[nH]c3ccccc23)o1 | - | - | - | - | -
CCc1ccc(N/C(SCc2cccc(F)c2)=C(/C#N)C(=O)NCc2ccco2)cc1 | - | - | - | - | 57
Cc1ccc(S(N)(=O)=O)cc1NC(=O)/C=C/c1ccc2c(c1)OCO2 | - | - | - | - | -
